Screening data as filed in PubChem.
An excerpt weighted towards active compounds, which were near 4.2% of everything screened.
Hep lipid drop: hepatic lipid droplet formation modulation; AML12 mouse hepatocytes, oleate lipid droplets, BODIPY imaging; inhibition, % at 6.5 µM; 240,000 compounds, 0.4% hits; AID 1656;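 active = lipid droplet intensity inhibited by at least 50%, with more than 500 cells counted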
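Technique: fluorescence imaging, 20x objective, two fields per well / Assay system: AML12 hepatocytes (mouse) / Measure: % inhibition of lipid droplet signal / Doses: 6.5 µM single-point dosing / Incubation: overnight exposure / Reagent: 100 µM oleic acid challenge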
CHOP inh: CHOP inhibition in unfolded protein response; CHO-K1 CHOP-promoter luciferase, tunicamycin-induced, 15-18 h; inhibition, % at 10 µM; 220,000 compounds, 3.8% hits; AID 2732;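 active = compounds that reduced the stress-induced luciferase reporter signal by more than about 70% of percent inhibition, limit read from the data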;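 note: 0% = tunicamycin plus vehicle and 100% = wells without tunicamycin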
UPR XBP1 act: adaptive UPR (XBP1) activation. 330,000 compounds, 0.33% hits. activation, % at 20 µM. CHO-XBP1 luciferase reporter, IRE1-XBP1 UPR activation, luminescence; percent of tunicamycin response, DMSO as zero;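 active = versus positive control, 20 µM dose yields 30% or more activation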;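 note: 100% = tunicamycin at 10 µg/mL and 0% = DMSO only wells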
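Material: CHO cell line with stable XBP1 luciferase reporter; schedule: 16-18 h cell attachment at 37 °C, then 6 h compound exposure; signal: glow luminescence from Steady-Glo reagent; medium: serum-containing F12 medium, 10% FBS; benchmarks: tunicamycin 10 µg/mL and vehicle-only wells; read-out: percent activation relative to tunicamycin reference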
CHOP UPR activ: apoptotic UPR (CHOP) activation. CHO-CHOP luciferase reporter, luminescence; percent of tunicamycin response over DMSO baseline. activation, % at 10 µM. 330,000 compounds, 0.34% hits. AID 449763;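 active = at 10 µM dose, activation of 40% or more, normalized to positive control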;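 note: 100% = tunicamycin at 10 µg/mL and 0% = DMSO alone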
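System: CHO CHOP reporter cells. Amount: 500 cells per well. Buffer or medium: F12 medium, 10% FBS. Compound dosing: one dose, 10 µM in 0.5% DMSO. Incubation: 6 h compound exposure at 37 °C after overnight seeding. Technique: Steady-Glo luciferase luminescence. Benchmarks: tunicamycin and DMSO controls.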
TMEM16A act: mouse TMEM16A channel activation, primary screen; Q8BHY3; HEK293 TMEM16A/YFP-H148Q/I152L, iodide quench fluorescence; active compounds read low; B-score at 10 µM; 340,000 compounds, 0.3% hits; AID 623877;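 active = fluorescence-ratio B-score plate-corrected deviation score at least 3 library SD below zero, with starting fluorescence score within 5 deviations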;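 note: channel opened by trigger with iodide after compound preincubation; score built on the fluorescence ratio of max minus min over baseline; more negative score means more quench and so TMEM16A activation or potentiation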
Target sequence (Q8BHY3 whole entry, looked up): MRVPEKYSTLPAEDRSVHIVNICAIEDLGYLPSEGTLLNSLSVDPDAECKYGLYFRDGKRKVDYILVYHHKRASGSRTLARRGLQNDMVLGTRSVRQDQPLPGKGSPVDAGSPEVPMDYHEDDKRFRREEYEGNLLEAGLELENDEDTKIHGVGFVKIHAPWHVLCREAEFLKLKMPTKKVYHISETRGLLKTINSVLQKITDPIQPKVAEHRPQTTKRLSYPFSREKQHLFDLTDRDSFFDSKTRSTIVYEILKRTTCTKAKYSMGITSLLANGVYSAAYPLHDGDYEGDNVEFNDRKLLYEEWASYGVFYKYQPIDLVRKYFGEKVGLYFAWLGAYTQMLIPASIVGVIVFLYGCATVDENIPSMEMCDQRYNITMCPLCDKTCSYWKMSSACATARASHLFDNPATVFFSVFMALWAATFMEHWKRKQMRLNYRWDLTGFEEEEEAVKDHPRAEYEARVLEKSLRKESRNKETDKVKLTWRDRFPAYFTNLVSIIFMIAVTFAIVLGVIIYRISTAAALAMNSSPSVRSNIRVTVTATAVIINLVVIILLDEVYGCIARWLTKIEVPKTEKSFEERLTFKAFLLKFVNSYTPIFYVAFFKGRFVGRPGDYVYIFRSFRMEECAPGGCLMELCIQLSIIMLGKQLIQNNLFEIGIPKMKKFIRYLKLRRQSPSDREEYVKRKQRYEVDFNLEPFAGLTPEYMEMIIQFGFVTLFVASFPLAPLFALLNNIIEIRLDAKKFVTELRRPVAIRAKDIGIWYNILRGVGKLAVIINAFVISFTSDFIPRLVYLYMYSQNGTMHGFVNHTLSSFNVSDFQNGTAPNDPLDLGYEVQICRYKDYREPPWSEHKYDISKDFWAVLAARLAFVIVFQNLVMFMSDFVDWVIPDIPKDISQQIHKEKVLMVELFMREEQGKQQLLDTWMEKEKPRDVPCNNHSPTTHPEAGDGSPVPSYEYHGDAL
TMEM16A inh: blocks the mouse calcium-activated chloride channel TMEM16A | HEK293 TMEM16A/YFP iodide influx fluorescence, ionomycin | normalized B-score (activity score, 25-100; higher = stronger inhibition) at 10 µM | 310,000 compounds, 1.2% hits | AID 588511;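 active = ratio plate-corrected score three or more library SD toward inhibition, starting fluorescence score within five deviations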;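 note: score derived from kinetic fluorescence span divided by baseline fluorescence per well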
XBP1 UPR conf: confirmation of adaptive unfolded protein response (XBP1) activators. shares compounds with UPR XBP1 act. CHO-XBP1 IRE1-XBP1 luciferase reporter, luminescence. 1,000 compounds, 63% hits. activation, % at 20 µM;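 active = reporter signal at least 30% of the positive control's activation in two or more of four replicate wells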;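 note: plate controls were DMSO negative control for no effect and tunicamycin 10 µg/mL positive control for full effect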
An asterisk follows results filed as active; i = inactive; / = not tested or not shown.

SMILES | Hep lipid drop | CHOP inh | UPR XBP1 act | CHOP UPR activ | TMEM16A act | TMEM16A inh | XBP1 UPR conf
CCC(=O)Nc1ccc(-c2cc(-c3ccccc3)nc(-c3ccc(NC(=O)CC)cc3)n2)cc1 | / | 9.5 | 82.0* | 3.4 | i | i | 92.5*
C#CCn1c(=NC(=O)c2ccc(Br)s2)sc2cccc(OC)c21 | -31.0 | 49.8 | 73.4* | 6.2 | i | i | 72.9*
CC1=C(C(=O)OCc2ccccc2)C(c2ccc([N+](=O)[O-])cc2)NC(=O)N1CCCC(=O)O (stereo not given) | -14.6 | / | 52.9* | 1.3 | i | i | -1.0
Cc1cccc(C(C)C)c1NC(=O)c1cc2ccccc2o1 | -7.3 | / | -1.1 | 0.0 | i | i | /
O=C(Nc1ccc(O)c2c(=O)cc(-c3cccc(Cl)c3)oc12)c1cccc(Cl)c1 | -20.7 | -61.9 | 73.5* | 33.2 | i | i | 69.8*
Cc1nn(Cc2ccccc2)c(C)c1NC(=O)CSc1nc(C2CC2)nc2c1cnn2-c1ccccc1 | -12.7 | 42.0 | 202.5* | 25.9 | i | i | 333.4*
CCOC(=O)Nc1nc(-c2ccccc2)c(C(=O)c2ccccc2)s1 | / | 44.4 | 31.2* | 0.3 | i | i | 12.1
CCc1ccccc1NC(=O)c1cccc(N2C(=O)C3C4CCC(C4)C3C2=O)c1 (stereo not given) | / | 8.9 | 1.3 | -0.5 | i | i | /
Cc1ccc(NC2=C(Cl)C(=O)OC2OC(C)C)c(C)c1 (stereo not given) | 3.2 | 14.5 | 35.8* | 1.7 | i | i | 0.0
CCOC(=O)c1nnc(-c2ccc(C)cc2)nc1Sc1ccc(Cl)cc1 | -1.1 | 64.4 | 47.2* | 22.2 | i | i | 18.7
Cc1ccc2[nH]c(=O)cc(C(=O)OCC(=O)c3ccccc3)c2c1 | 2.4 | -19.2 | -2.0 | 10.6 | i | i | /
CCCOC(=O)N[C@@H]1C(=O)N2C(C(=O)OCCC)=C(C)CS[C@H]12 | -13.6 | / | 2.5 | 0.1 | i | i | /
O=C1NC(=S)N/C1=C\C=C\c1ccccc1 | 5.8 | 11.9 | 39.1* | 0.5 | i | i | 5.1
Cc1cc2c(cc1S(=O)(=O)Nc1ccc(F)cc1)n(C)c(=O)c(=O)n2C | 40.3 | / | -0.8 | -1.4 | i | i | /
COc1cccc(NC(=O)C2CCN(C(=O)NC3CCCCC3)CC2)c1 | 23.7 | / | -0.8 | 0.0 | i | i | /
CCN(CC)CCN1C(=O)C(O)=C(C(=O)c2cc3cccc(OC)c3o2)C1c1cccs1 (stereo not given) | 4.4 | 6.6 | 2.3 | 0.6 | / | i | /
COc1ccc(S(=O)(=O)NCCCCC(=O)O)cc1C(=O)O | 17.7 | 18.2 | 0.7 | -1.0 | i | i | /
c1ccc(Oc2c3ccccc3nc3ccccc23)cc1 | -5.2 | -28.9 | 62.6* | 6.4 | / | i | 67.3*
O=c1cc(N2CCc3ccccc3C2)[nH]c(=O)n1Cc1ccc(F)cc1 | 14.2 | -0.9 | 42.5* | -1.6 | i | i | -0.5
CC(=O)c1ccc(OCCOc2ccc(C#N)cc2)cc1 | -5.7 | -6.8 | 0.1 | 0.3 | i | i | /
Cc1ccc([C@H]2C(C(=O)O)=CC[C@@H](c3ccc(C)cc3)N2S(=O)(=O)c2ccccc2C)cc1 | / | / | 0.0 | 1.1 | / | / | /
N#C/C(=C\Nc1ccc2cn[nH]c2c1)c1nc(-c2ccc(Cl)cc2)cs1 | 1.5 | 13.9 | 101.1* | 11.8 | i | i | 72.0*
COC(=O)c1ccc(CSc2nc3ccccc3c(=O)n2-c2ccccc2)o1 | -7.8 | 29.9 | 34.7* | -2.1 | i | i | 11.9
O=C(COC(=O)c1cccc(Cl)c1)NCc1ccccc1 | / | / | -0.6 | 1.1 | i | / | /
O=C(N/N=C/c1cc([N+](=O)[O-])ccc1Cl)c1cc(-c2ccccc2)nc2ccccc12 | -1.3 | 9.4 | -2.6 | -0.9 | i | i | /
SMILES | Hep lipid drop | CHOP inh | UPR XBP1 act | CHOP UPR activ | TMEM16A act | TMEM16A inh | XBP1 UPR conf
Cc1ccc2nc(SCC(=O)c3ccc4c(c3)OCO4)[nH]c2c1 | / | 37.7 | 0.0 | 1.3 | i | i | /
COc1ccc(-c2csc(NC(=S)NC(=O)/C=C/c3ccco3)n2)cc1Br | 10.5 | 29.6 | 202.0* | 18.4 | i | i | 201.5*
COc1cc2nc(SCC(=O)NCc3ccco3)n(Cc3ccc(Cl)cc3)c(=O)c2cc1OC | -35.1 | 88.7* | 34.6* | 17.7 | i | i | 0.9
O=C(CSc1nnc(CNC(=O)c2ccco2)o1)Nc1ccc(Br)cc1 | 9.0 | / | -2.9 | -0.3 | i | i | /
O=[N+]([O-])c1ccc(N/N=C/c2ccc(OCc3cccc4ccccc34)cc2)nc1 | 21.2 | 54.5 | 74.2* | 36.1 | i | i | 34.5*
O=c1c2ccccc2nc(CSc2nnnn2-c2ccccc2)n1-c1ccccc1Cl | -7.0 | 70.7* | 52.4* | 34.9 | i | i | 22.4
C[C@H]1[C@H](C)CC[C@]2(C(=O)O)CC[C@]3(C)C(=CC[C@@H]4[C@@]5(C)CC[C@H](O)C(C)(C)[C@@H]5CC[C@]43C)[C@H]12 | -2.4 | 72.5* | 39.0* | 1.2 | i | i | 18.3
CC(C)Cc1ccccc1S(N)(=O)=O | -2.3 | / | 3.3 | -0.2 | i | i | /
CCCCCCCCCCn1ccc(=N)cc1 | -19.2 | 80.1* | 34.7* | 18.4 | i | i | 23.6
Cc1ccccc1NC(=O)Nc1nnc(Cc2ccc([N+](=O)[O-])cc2)s1 | -6.2 | 90.8* | 72.5* | 4.8 | i | i | 3.1
CCc1ccc(-c2nnn(CCC#N)n2)cc1 | -2.1 | 0.1 | 0.3 | 2.3 | i | i | /
Cc1ccc(OCc2nnnn2-c2ccccc2)cc1 | 21.8 | -1.5 | 0.0 | 0.8 | i | i | /
O=C(COC(=O)[C@@H]1CCCN1C(=O)c1cccs1)Nc1cccc([N+](=O)[O-])c1 | / | / | -1.2 | 0.7 | i | / | /
N=c1n(CC(=O)c2ccc([N+](=O)[O-])cc2)c2ccccc2n1Cc1ccccc1 | -29.2 | 75.0* | 140.2* | 9.2 | i | i | 24.3
O=S(=O)(Nc1nccs1)c1ccc(F)cc1 | -0.9 | -13.4 | 1.3 | -0.7 | i | i | /
Nc1nc(-c2cc(O)ccc2[N+](=O)[O-])cc(-c2ccccc2)c1[N+](=O)[O-] | 17.2 | / | 310.7* | 36.4 | i | i | 214.1*
CCOc1ccc(OCC(=O)N(CCC2=CCCCC2)c2c(N)n(Cc3ccccc3)c(=O)[nH]c2=O)cc1 | / | / | 31.0* | 1.8 | i | i | 6.7
COc1cccc(C(=O)Oc2cc3c4c(c2)C(C)=CC(C)(C)N4C(=O)C3=O)c1 | / | 6.6 | 50.4* | 3.3 | i | i | 253.4*
CSc1cccc(NC(=O)CCCn2c(=O)c3cccn3c3cccnc32)c1 | -1.6 | / | 5.2 | 1.8 | i | i | /
CC1CCN(C(=O)CN2C(=O)NC(c3ccccc3)(c3ccccc3)C2=O)CC1 | / | / | -1.4 | -0.7 | i | / | /
